Results on 22 sequences are retold here after the EternaBench riboswitch data.

Data set [1] deals with MS2 coat protein. The data set can be described thus: apparent Kd, MS2 coat protein; higher = weaker binding; RNA-MaP array; theophylline 2 mM where present. In a few lines:
(§1)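 Binding was read on Illumina sequencing-chip clusters where stalled E. coli RNA polymerase had transcribed each design. A titration of SNAP-549-labelled MS2 coat protein began at 0.7 or 1.5 nM and doubled to 3 µM, once without ligand and once with constant ligand, in 100 mM Tris-HCl pH 7.5, 80 mM KCl, 4 mM MgCl2, BSA, DTT, yeast tRNA and Tween-20. The apparent Kd is the median of filtered per-cluster binding-curve fits, based on green signal normalised to red-channel RNA signal and control-cluster median Fmax.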

The test system of data set [2] is MS2 coat protein. Description: apparent Kd, MS2 coat protein; higher = weaker binding; RNA-MaP array; tryptophan 2.4 mM where present. A digest of the protocol: as §1
The mark [3] stands for this setting: designed as: ON switch for theophylline, no ligand.
The mark [4] stands for this setting: ligand present: theophylline, designed as: ON switch for theophylline.
Setting [5] is: designed as: OFF switch for theophylline, no ligand.
The mark [6] stands for this setting: ligand present: theophylline, designed as: OFF switch for theophylline.
[7] abbreviates: designed as: OFF switch for tryptophan, no ligand.
Setting [8] is: ligand present: tryptophan, designed as: OFF switch for tryptophan.
The mark [9] stands for this setting: designed as: ON switch for tryptophan, no ligand.
The mark [10] stands for this setting: ligand present: tryptophan, designed as: ON switch for tryptophan.

One may read the apparent Kd as the concentration giving half-maximal binding under the conditions of the assay. Regarding “ACGACAUGAGGAUCACCCAUGUAAGGUGAUACCAGACGAAGUAAUGUCCCUUGGCAGCACAAGCAUAGUUGCGAUUAUUGUACGA”, the “apparent Kd” value was 438 nM in data set [1] (setting [3]) and 158 nM in data set [1] (setting [4]).
As for “AUUAAUAGUUGUGAUACCAGACGAACAUGAGGAUCACCCAUGUAACUUAAGAGUGUUGAUGUCCCUUGGCAGCACUGUUUAGUUA”, the “apparent Kd” value in data set [1] (setting [3]) was 108 nM; in data set [1] (setting [4]), 87.8 nM.
Regarding “AAUAUAAGUGUAAUUUUAUGUAUCUCUGAUACCAGACCCUCAUGUGUCCCUUGGCAGCAGUAACAUGAGGAUCACCCAUGUAAAA”, the results for the “apparent Kd” value in data set [1] (setting [3]) and in data set [1] (setting [4]) were 65.4 nM and 310 nM, respectively.
Turning to “ACAUGAGGAUCACCCAUGUUCCUCAUUGAUACCAGUGAAAGAAGACGCCCUUGGCAGCGAGAAGAAGAAGAAGAAGUUUUUUUUU”, the entries for the “apparent Kd” value in data set [1] (setting [5]) and in data set [1] (setting [6]) were 606 nM and 1340 nM, respectively.
With “CCGCCCACGAAUGAUACCAGCUAAAAUCAUGUACCAGACACAUGAGGAUCACCCAUGUAAAGCCCUUGGCAGCGUACGCCACCCG”, the “apparent Kd” value was found to be 23.5 nM in data set [1] (setting [5]) and 26.4 nM in data set [1] (setting [6]).
Take “AGUACUCGAACGGAUACCAGCCGGACAUGAGGAUCACCCAUGUCCUACCUAUGUUCGGUUGGCCCUUGGCAGCCGUUCGUGUACA”: the “apparent Kd” value in data set [1] (setting [3]) came to 215 nM; in data set [1] (setting [4]) it was 51 nM.
As for “UGUUUUGUGAUGGAUACCAGCAGAGAAAACGUUUAUCCUAACAUGAGGAUCACCCAUGUAUGCCCUUGGCAGCUGUUGUGGGAUA”, the “apparent Kd” value in data set [1] (setting [5]) is 29.7 nM; in data set [1] (setting [6]), 34.1 nM.
The corresponding values for “GAGCUGAUGUAGAAAUUUUAUUUAUGAGAUACCAGUACAGAAAUGUACCCUUGGCAGCUCAAUUUUACAUGAGGAUCACCCAUGU” are 12.1 nM and 13.4 nM.
Consider “AAACAUGAGGAUCACCCAUGUUCAAUAGAUACCAGUGAUACGGUGCACCCUUGGCAGCUGUUGCUGAGUGAUGGUUCCCUCGGUA”, for which the “apparent Kd” value in data set [1] (setting [3]) amounted to 29 nM; in data set [1] (setting [4]) it was 37.3 nM.
With “CGGUUUGUGAUGGAUACCAGCAGAGUGAAUGUUUAUCCUGACAUGAGGAUCACCCAUGUGUGCCCUUGGCAGCUGUUGUGGGCUG”, the “apparent Kd” value in data set [1] (setting [5]) was 63.5 nM; in data set [1] (setting [6]), 89.4 nM.
For “CGAAUACUGAGUGAUACCAGUGAAAGAUAACUGUAUACACAUGAGGAUCACCCAUGUACACACCCUUGGCAGCACACUAGAUCGA”, the entries for the “apparent Kd” value in data set [1] (setting [3]) and in data set [1] (setting [4]) were 33.3 nM and 17.4 nM, respectively.
The corresponding values for “GUAAAUGUGACGGAUACCAGCGUGUUGUAGAACAUGAGGAUCACCCAUGUAGUGAUCAUGCGCCCUUGGCAGCUGGUAUGUUUGU” are 474 nM and 841 nM.
Consider “AGCACACAUCCUGAUACCAGAGACAUGAGGAUCACCCAUGUCCGAUCGUCCUGCCUCAGACUCCCUUGGCAGCAGGAUGUGUGCU”, for which the “apparent Kd” value in data set [1] (setting [5]) turned out to be 13.1 nM; in data set [1] (setting [6]), 32.4 nM.
The corresponding values for “GCGAUACGUACUGAUACCAGAGACAUGAGGAUCACCCAUGUCCCAUGAUCAUACCUCAGACUCCCUUGGCAGCAGGAUAAGUGAG” are 11.2 nM and 18.3 nM.
Turning to “GGCCAUGGAAACAUGGCGGCGGCAUAUGCGCGAGGACCGGUACGGCCGCCACUCGGGCAACAUGAGGAUCACCCAUGUUCCUCAU”, the entries for the “apparent Kd” value in data set [2] (setting [7]) and in data set [2] (setting [8]) were 211 nM and 454 nM, respectively.
For the sequence “CUAUUUAUAGCGGCCGCCACUUACUCAUGAGGUAACAACAUGAGGAUCACCCAUGUUUGAGGAUCAAGGACCGGGCUAUGGAUAG”, the “apparent Kd” value in data set [2] (setting [9]) stood at 26 nM; in data set [2] (setting [10]), 20.1 nM.
Turning to “AAUGUAUGGCACAUGAGGAUCACCCAUGUGCGAGGACCGGUACGGCCGCCACUCGGUCCUGGGAUCUUACAACUAUACAUUAAUG”, the “apparent Kd” value stood at 13.2 nM in data set [2] (setting [7]) and 27 nM in data set [2] (setting [8]).
On the same counts, the results for “AGUGUCGGAGCGGCCGCCACUAGCACAUCUGGUCGCCAUGGCAACAUGAGGAUCACCCAUGUUGCUAGGACCGGGCUCAAUAUUU” are 9.38 nM and 10.7 nM.
For the sequence “ACGUCGCAUAGGAAAACUAUGUGACGAAAUCGAGGACCGGUACGGCCGCCACUCGUCCUCAACAUGAGGAUCACCCAUGUAAUAA”, the “apparent Kd” value amounted to 18.7 nM in data set [2] (setting [7]) and 36.6 nM in data set [2] (setting [8]).
Take “AUCAUAAUAGACUCGUUAGAUUAUAUGGAACGAGGACCGGUACGGCCGCCACUCGUGAUGUACAUGAGGAUCACCCAUGUUAGCU”: the “apparent Kd” value in data set [2] (setting [9]) was found to be 14.7 nM; in data set [2] (setting [10]), 15.2 nM.
Consider “ACUCGACCAUCAGCCAUUUGUGAAUCACGGCGAGGACCGGUACGGCCGCCACUCGACAUGAGGAUCACCCAUGUAAGACCGGUGU”, for which the “apparent Kd” value in data set [2] (setting [7]) came to 25.8 nM; in data set [2] (setting [8]) it was 50.3 nM.
On to “UGUACCAUGUCGGCCGCCACUCAUGAUAAACAUGAGGAUCACCCAUGUAGCGUCAAAGACGCUAUGAGGACCGGGACAUGGUACU”, for which the “apparent Kd” value amounted to 35 nM in data set [2] (setting [9]) and 12.2 nM in data set [2] (setting [10]).
